Measurements published in ChEMBL document CHEMBL1127484, “5-Aryl-3-(alkylthio)-4H-1,2,4-triazoles as selective antagonists of strychnine-induced convulsions and potential antispastic agents” (J Med Chem, 1994).

Tests used:
Mus musculus [1] = assay: Effective dose required for antagonist activity against 3-mercaptopropionic-acid-induced seizures in mice when administered intraperitoneally; Range is 50-100; assay type: functional; settings: ip
How it was run: (§1)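 CD-1 male mice (18–26 g), groups of 5 or 10, housed individually, dosed ip in distilled H2O or H2O/Tween 80. Convulsant given 30 min later. Strychnine sulfate 2.7 mg/kg ip: protection = no tonic extension >15 min. MES 50 mA, 0.2 s, corneal: no tonic hind-limb extension. PTZ 60 mg/kg iv: no clonic seizures for 2 min. MPA 100 mg/kg iv: no seizures for 5 min. ED50 by quantal analysis from ≥4 doses, ≥10 mice each.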

Mus musculus [2] = assay: Effective dose required for antagonist activity against maximal electroshock induced seizures in mice when administered intraperitoneally; assay type: functional; settings: ip; how it was run: as §1
Mus musculus [3] = assay: Effective dose required for antagonist activity against pentylenetetrazole-induced seizures in mice when administered intraperitoneally; Range is 25-50; assay type: functional; settings: ip; how it was run: as §1
Mus musculus [4] = assay: Effective dose required for antagonist activity against strychnine induced seizures in mice when administered intraperitoneally; assay type: functional; settings: ip; how it was run: as §1
[5] = Dose encompassing the 50% lethal effect was recorded when administered intraperitoneally in mice; assay type: ADME, organism-based; settings: mouse, in vivo, ip
How it was run: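 Deaths were recorded over the 7 days after dosing. The estimated LD50 was taken as the dose range spanning 50% lethality.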

Mus musculus [6] = assay: Effective dose required for antagonist activity against pentylenetetrazole-induced seizures in mice when administered intraperitoneally; assay type: functional; settings: ip; how it was run: as §1
Mus musculus [7] = assay: Effective dose required for antagonist activity against strychnine induced seizures in mice when administered intraperitoneally; Range is 32-50; assay type: functional; settings: ip; how it was run: as §1
Mus musculus [8] = assay: Effective dose required for antagonist activity against 3-mercaptopropionic-acid induced seizures in mice when administered intraperitoneally; assay type: functional; settings: ip; how it was run: as §1

SMILES | ED50 (Mus musculus [1]) | ED50 (Mus musculus [2]) | ED50 (Mus musculus [3]) | ED50 (Mus musculus [4]) | LD50 [5] | ED50 (Mus musculus [6]) | ED50 (Mus musculus [7]) | ED50 (Mus musculus [8])
CCn1c(SC)nnc1-c1ccc(Cl)cc1 | 100 mg/kg | > 50 mg/kg | 50 mg/kg | 26.7 mg/kg | > 800 mg/kg |  |  | 
Cn1c(-c2cccs2)nnc1[S+](C)[O-] (stereo not given) |  | > 200 mg/kg |  |  | > 800 mg/kg | > 200 mg/kg | 50 mg/kg | > 200 mg/kg
